Data reported in ChEMBL document CHEMBL1811907, “Chemical and biological evaluation of dipeptidyl boronic acid proteasome inhibitors for use in prodrugs and pro-soft drugs targeting solid tumors” (J Med Chem, 2011).

Tested on: not listed separately
Experiment: Inhibition of chymotrypsin-like activity of 20S proteasome using suc-LLVY-AMC as substrate preincubated for 10 mins before substrate addition at pH 2.0 by fluorescence assay
Details: not given
Outline: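 Inhibitor from 0.1 M ethanol stock diluted into pH 2.0 buffer (0.148 M HCl, 0.052 M KCl) and equilibrated overnight at room temperature (24 h per text). 20S proteasome SDS-activated, preincubated 10 min with inhibitor; Suc-LLVY-AMC added; fluorescence (ex 360/em 460 nm) read after 30 min. Assay-well pH checked. Quadruplicates; variable-slope sigmoidal fit.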

Row | IC50 [nM] | Structure (SMILES)
1 | 170 | CC(C)C[C@H](NC(=O)[C@@H](N)Cc1c(F)c(F)c(F)c(F)c1F)B(O)O
2 | 16 | CC(C)C[C@H](NC(=O)[C@H](CO)NC(=O)c1cnccn1)B(O)O
3 | 80 | CC(C)C[C@H](NC(=O)[C@@H](N)[C@@H](C)O)B(O)O
4 | 12 | CC(C)C[C@H](NC(=O)[C@@H](NC(=O)c1cnccn1)[C@@H](C)O)B(O)O
5 | 600 | CC(C)C[C@H](NC(=O)[C@@H](N)CC(C(=O)O)C(=O)O)B(O)O
6 | 26 | CC(C)C[C@H](NC(=O)[C@@H](N)Cc1cccc2ccccc12)B(O)O
7 | 110 | CC(C)C[C@H](NC(=O)[C@@H](N)C(c1ccccc1)c1ccccc1)B(O)O
8 | 75 | CCCC[C@H](N)C(=O)N[C@@H](CC(C)C)B(O)O
9 | 34 | CC(C)C[C@H](NC(=O)[C@@H](NC(=O)c1cnccn1)C(C)(C)O)B(O)O
10 | 82 | CC(C)C[C@H](NC(=O)[C@@H](N)Cc1cccc(F)c1)B(O)O
11 | 110 | CC(C)C[C@H](NC(=O)CNC(=O)c1cnccn1)B(O)O
12 | 50 | CC(C)C[C@H](NC(=O)[C@@H](N)Cc1ccc(-c2ccccc2)cc1)B(O)O
13 | 63 | CC(C)C[C@H](NC(=O)[C@@H](N)CC(N)=O)B(O)O
14 | 33 | CC(C)C[C@H](NC(=O)[C@@H](N)Cc1ccc2ccccc2c1)B(O)O
15 | 66 | CC(C)C[C@H](NC(=O)[C@@H](N)CC(C)C)B(O)O
16 | 90 | CC(C)C[C@H](NC(=O)[C@@H](N)C(C)(C)O)B(O)O
17 | 240 | CC(C)C[C@H](NC(=O)[C@@H](N)C1CCCCC1)B(O)O
18 | 76 | CC(C)C[C@H](NC(=O)[C@@H](N)Cc1ccccc1F)B(O)O
19 | 81 | CC(C)C[C@H](NC(=O)[C@@H](N)Cc1ccc(F)c(F)c1)B(O)O
20 | 36 | CC(C)C[C@H](NC(=O)CN(C)C)B(O)O
21 | 510 | CC(C)C[C@H](NC(=O)[C@@H](N)Cc1cnc[nH]1)B(O)O

Tested on: not listed separately
Experiment: Inhibition of chymotrypsin-like activity of 20S proteasome using suc-LLVY-AMC as substrate preincubated for 10 mins before substrate addition at pH 7.6 by fluorescence assay
Details: not given
Outline: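 Inhibitor from 0.1 M ethanol stock diluted into pH 7.6 buffer (25 mM HEPES, 0.5 mM EDTA) and equilibrated overnight at room temperature (24 h per text). SDS-activated 20S proteasome preincubated 10 min with inhibitor before Suc-LLVY-AMC; fluorescence ex 360/em 460 nm after 30 min. Quadruplicates; variable-slope sigmoidal fit.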

Row | IC50 [nM] | Structure (SMILES)
22 | 470 | CC(C)C[C@H](NC(=O)[C@@H](N)Cc1c(F)c(F)c(F)c(F)c1F)B(O)O
23 | 18 | CC(C)C[C@H](NC(=O)[C@H](CO)NC(=O)c1cnccn1)B(O)O
24 | 450 | CC(C)C[C@H](NC(=O)[C@@H](N)[C@@H](C)O)B(O)O
25 | 25 | CC(C)C[C@H](NC(=O)[C@@H](NC(=O)c1cnccn1)[C@@H](C)O)B(O)O
26 | 3000 | CC(C)C[C@H](NC(=O)[C@@H](N)CC(C(=O)O)C(=O)O)B(O)O
27 | 120 | CC(C)C[C@H](NC(=O)[C@@H](N)Cc1cccc2ccccc12)B(O)O
28 | 350 | CC(C)C[C@H](NC(=O)[C@@H](N)C(c1ccccc1)c1ccccc1)B(O)O
29 | 300 | CCCC[C@H](N)C(=O)N[C@@H](CC(C)C)B(O)O
30 | 28 | CC(C)C[C@H](NC(=O)[C@@H](NC(=O)c1cnccn1)C(C)(C)O)B(O)O
31 | 110 | CC(C)C[C@H](NC(=O)[C@@H](N)Cc1cccc(F)c1)B(O)O
32 | 180 | CC(C)C[C@H](NC(=O)CNC(=O)c1cnccn1)B(O)O
33 | 400 | CC(C)C[C@H](NC(=O)[C@@H](N)Cc1ccc(-c2ccccc2)cc1)B(O)O
34 | 770 | CC(C)C[C@H](NC(=O)[C@@H](N)CC(N)=O)B(O)O
35 | 220 | CC(C)C[C@H](NC(=O)[C@@H](N)Cc1ccc2ccccc2c1)B(O)O
36 | 170 | CC(C)C[C@H](NC(=O)[C@@H](N)CC(C)C)B(O)O
37 | 150 | CC(C)C[C@H](NC(=O)[C@@H](N)C(C)(C)O)B(O)O
38 | 900 | CC(C)C[C@H](NC(=O)[C@@H](N)C1CCCCC1)B(O)O
39 | 140 | CC(C)C[C@H](NC(=O)[C@@H](N)Cc1ccccc1F)B(O)O
40 | 150 | CC(C)C[C@H](NC(=O)[C@@H](N)Cc1ccc(F)c(F)c1)B(O)O
41 | 610 | CC(C)C[C@H](NC(=O)CN(C)C)B(O)O
42 | 5200 | CC(C)C[C@H](NC(=O)[C@@H](N)Cc1cnc[nH]1)B(O)O

Tested on: not listed separately
Experiment: Inhibition of intracellular chymotrypsin-like activity of 20S proteasome in human HEK293 cells after 24 hrs by fluorescence plate reader
Type: cell-based
Details: HEK293, 24 h
Outline: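 HEK 293 ZsGreen proteasome-sensor cells (stable ZsGreen–ornithine decarboxylase degron fusion, G418 maintenance) seeded 3.2 × 10⁴ per well, grown 24 h. Then 24 h with inhibitor at 37 °C, 5% CO₂. Cells lysed in HEPES/EDTA/5% Triton buffer for 1 h; fluorescence ex 485/em 535 nm. Quadruplicates; variable-slope sigmoidal fit.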

Row | IC50 [nM] | Structure (SMILES)
43 | 3300 | CC(C)C[C@H](NC(=O)[C@@H](N)Cc1c(F)c(F)c(F)c(F)c1F)B(O)O
44 | 2500 | CC(C)C[C@H](NC(=O)[C@H](CO)NC(=O)c1cnccn1)B(O)O
45 | > 10000 | CC(C)C[C@H](NC(=O)[C@@H](N)[C@@H](C)O)B(O)O
46 | 790 | CC(C)C[C@H](NC(=O)[C@@H](NC(=O)c1cnccn1)[C@@H](C)O)B(O)O
47 | > 10000 | CC(C)C[C@H](NC(=O)[C@@H](N)CC(C(=O)O)C(=O)O)B(O)O
48 | 150 | CC(C)C[C@H](NC(=O)[C@@H](N)Cc1cccc2ccccc12)B(O)O
49 | 1000 | CC(C)C[C@H](NC(=O)[C@@H](N)C(c1ccccc1)c1ccccc1)B(O)O
50 | > 10000 | CCCC[C@H](N)C(=O)N[C@@H](CC(C)C)B(O)O
51 | 520 | CC(C)C[C@H](NC(=O)[C@@H](NC(=O)c1cnccn1)C(C)(C)O)B(O)O
52 | 1300 | CC(C)C[C@H](NC(=O)[C@@H](N)Cc1cccc(F)c1)B(O)O
53 | 1800 | CC(C)C[C@H](NC(=O)CNC(=O)c1cnccn1)B(O)O
54 | 1400 | CC(C)C[C@H](NC(=O)[C@@H](N)Cc1ccc(-c2ccccc2)cc1)B(O)O
55 | > 10000 | CC(C)C[C@H](NC(=O)[C@@H](N)CC(N)=O)B(O)O
56 | 450 | CC(C)C[C@H](NC(=O)[C@@H](N)Cc1ccc2ccccc2c1)B(O)O
57 | > 10000 | CC(C)C[C@H](NC(=O)[C@@H](N)CC(C)C)B(O)O
58 | > 10000 | CC(C)C[C@H](NC(=O)[C@@H](N)C(C)(C)O)B(O)O
59 | > 10000 | CC(C)C[C@H](NC(=O)[C@@H](N)C1CCCCC1)B(O)O
60 | 3100 | CC(C)C[C@H](NC(=O)[C@@H](N)Cc1ccccc1F)B(O)O
61 | 2100 | CC(C)C[C@H](NC(=O)[C@@H](N)Cc1ccc(F)c(F)c1)B(O)O
62 | > 10000 | CC(C)C[C@H](NC(=O)CN(C)C)B(O)O
63 | > 1000 | CC(C)C[C@H](NC(=O)[C@@H](N)Cc1cnc[nH]1)B(O)O

Tested on: HEK293
Experiment: Ratio of IC50 for intracellular chymotrypsin-like activity of 20S proteasome in human HEK293 cells to IC50 for in vitro chymotrypsin-like activity of 20S proteasome
Type: cell-based
Details: not given

Row | Structure (SMILES) | Ratio IC50
64 | CC(C)C[C@H](NC(=O)[C@@H](N)Cc1c(F)c(F)c(F)c(F)c1F)B(O)O | 20
65 | CC(C)C[C@H](NC(=O)[C@H](CO)NC(=O)c1cnccn1)B(O)O | 150
66 | CC(C)C[C@H](NC(=O)[C@@H](N)[C@@H](C)O)B(O)O | > 120
67 | CC(C)C[C@H](NC(=O)[C@@H](NC(=O)c1cnccn1)[C@@H](C)O)B(O)O | 65
68 | CC(C)C[C@H](NC(=O)[C@@H](N)CC(C(=O)O)C(=O)O)B(O)O | > 20
69 | CC(C)C[C@H](NC(=O)[C@@H](N)Cc1cccc2ccccc12)B(O)O | 6
70 | CC(C)C[C@H](NC(=O)[C@@H](N)C(c1ccccc1)c1ccccc1)B(O)O | 9
71 | CCCC[C@H](N)C(=O)N[C@@H](CC(C)C)B(O)O | > 130
72 | CC(C)C[C@H](NC(=O)[C@@H](NC(=O)c1cnccn1)C(C)(C)O)B(O)O | 15
73 | CC(C)C[C@H](NC(=O)[C@@H](N)Cc1cccc(F)c1)B(O)O | 16
74 | CC(C)C[C@H](NC(=O)CNC(=O)c1cnccn1)B(O)O | 16
75 | CC(C)C[C@H](NC(=O)[C@@H](N)Cc1ccc(-c2ccccc2)cc1)B(O)O | 30
76 | CC(C)C[C@H](NC(=O)[C@@H](N)CC(N)=O)B(O)O | > 160
77 | CC(C)C[C@H](NC(=O)[C@@H](N)Cc1ccc2ccccc2c1)B(O)O | 13
78 | CC(C)C[C@H](NC(=O)[C@@H](N)CC(C)C)B(O)O | > 150
79 | CC(C)C[C@H](NC(=O)[C@@H](N)C(C)(C)O)B(O)O | > 110
80 | CC(C)C[C@H](NC(=O)[C@@H](N)C1CCCCC1)B(O)O | > 40
81 | CC(C)C[C@H](NC(=O)[C@@H](N)Cc1ccccc1F)B(O)O | 41
82 | CC(C)C[C@H](NC(=O)[C@@H](N)Cc1ccc(F)c(F)c1)B(O)O | 26
83 | CC(C)C[C@H](NC(=O)CN(C)C)B(O)O | > 280
84 | CC(C)C[C@H](NC(=O)[C@@H](N)Cc1cnc[nH]1)B(O)O | > 20

Tested on: not listed separately
Experiment: Cytotoxicity against human FSCLL cells after 24 hrs by MTT assay
Type: cell-based
Details: not given
Outline: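 Cells seeded at 3.2 × 10⁴ per well, grown 24 h at 37 °C, 5% CO₂, then exposed to inhibitor dilutions 24 h. Inhibitor from 0.1 M ethanol stock, pre-equilibrated overnight in pH 2.0 or pH 7.6 buffer. MTT (5 mg/mL) added for 3 h; formazan dissolved overnight in acidic Triton/isopropanol; A570 read. Quadruplicates; variable-slope sigmoidal fit.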

Row | Structure (SMILES) | CC50 at 24 h [nM]
85 | CC(C)C[C@H](NC(=O)[C@H](CO)NC(=O)c1cnccn1)B(O)O | 210
86 | CC(C)C[C@H](NC(=O)[C@@H](N)[C@@H](C)O)B(O)O | 2500
87 | CC(C)C[C@H](NC(=O)[C@@H](NC(=O)c1cnccn1)[C@@H](C)O)B(O)O | 100
88 | CC(C)C[C@H](NC(=O)[C@@H](N)Cc1cccc2ccccc12)B(O)O | 11
89 | CCCC[C@H](N)C(=O)N[C@@H](CC(C)C)B(O)O | 950

Tested on: not listed separately
Experiment: Ratio of CC50 for human follicular small-cell lymphocytic leukemia cells to IC50 for chymotrypsin-like activity of 20S proteasome at pH 2.0
Details: not given

Row | Structure (SMILES) | Ratio CC50/IC50
90 | CC(C)C[C@H](NC(=O)[C@H](CO)NC(=O)c1cnccn1)B(O)O | 13
91 | CC(C)C[C@H](NC(=O)[C@@H](N)[C@@H](C)O)B(O)O | 30
92 | CC(C)C[C@H](NC(=O)[C@@H](NC(=O)c1cnccn1)[C@@H](C)O)B(O)O | 8
93 | CC(C)C[C@H](NC(=O)[C@@H](N)Cc1cccc2ccccc12)B(O)O | 0.4
94 | CCCC[C@H](N)C(=O)N[C@@H](CC(C)C)B(O)O | 13

Tested on: not listed separately
Experiment: Ratio of CC50 for human follicular small-cell lymphocytic leukemia cells to IC50 for intracellular chymotrypsin-like activity of 20S proteasome in human HEK293 cells
Details: not given

Row | Structure (SMILES) | Ratio CC50/IC50
95 | CC(C)C[C@H](NC(=O)[C@H](CO)NC(=O)c1cnccn1)B(O)O | 0.08
96 | CC(C)C[C@H](NC(=O)[C@@H](N)[C@@H](C)O)B(O)O | <0.3
97 | CC(C)C[C@H](NC(=O)[C@@H](NC(=O)c1cnccn1)[C@@H](C)O)B(O)O | 0.12
98 | CC(C)C[C@H](NC(=O)[C@@H](N)Cc1cccc2ccccc12)B(O)O | 0.07
99 | CCCC[C@H](N)C(=O)N[C@@H](CC(C)C)B(O)O | <0.1
